For assay [1], the system named is H69AR. In words: Reversal of drug resistance in human NCI-H69AR cells expressing MRP1. It is filed as functional, cell-based. Summed up:
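Cells seeded per well (A2780/ADR 8,000; H69AR 20,000; MDCK II BCRP 3,000) with test compound at 1, 10 or 100 µM solutions added before cells. Daunorubicin (P-gp, MRP1) or SN-38 (BCRP) added to final 10 nM–10 µM. 72 h at 37 °C, then MTT viability read at 570 nm. GI50 from variable-slope nonlinear fits, compared with parental lines; three independent experiments in duplicate.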

Assay [2] is described as follows: Potentiation factor, ratio of GI50 for SN-38 resistant dog MDCK-II-BCRP cells expressing BCRP cells to GI50 for reversal of SN-38 resistance in dog MDCK-II-BCRP cells assessed as SN-38 GI50 at 10 uM (reference value: 1 uM). In kind it is functional, Canis lupus familiaris. Summed up:
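Reversal assay: resistant lines (A2780/ADR, H69AR, MDCK II BCRP) and parental lines seeded as for MTT assay with modulator solutions of 1, 10 and 100 µM added (final 0.1, 1, 10 µM) and daunorubicin (P-gp, MRP1) or SN-38 (BCRP) at final 10 nM–10 µM. 72 h, MTT read-out; GI50 by variable-slope fit. Resistance factor = resistant/sensitive GI50; potentiation factor = GI50 without/with modulator.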

Assay [3] has as its system MDCK-II. In words: Antiproliferative activity against dog MDCK-II cells assessed as reduction in cell viability measured for 72 hrs bt MTT assay. In kind it is functional. Particulars: Canis lupus familiaris.

pEC50: −log10 of the molar value.

The pEC50 is the EC50 on a negative log10 scale, so that one unit is a factor of ten. One may read the GI50 as the concentration at which growth is held to half of that of the control. With `N#Cc1cn(CCCc2ccccc2)c2c(N3CCN(CCc4c[nH]c5ccccc45)CC3)ncnc12`, in assay [1], the pEC50 is 6.02. Moreover, the PF in assay [2] is 28. For the same compound, the GI50 in assay [3] turned out to be 37.2 µM.

The record behind these values is ChEMBL document CHEMBL5260824, “9-Deazapurines as Broad-Spectrum Inhibitors of the ABC Transport Proteins P-Glycoprotein, Multidrug Resistance-Associated Protein 1, and Breast Cancer Resistance Protein” (J Med Chem, 2017).
